Assay results from ChEMBL document CHEMBL1828568, “Novel imaging agents for β-amyloid plaque based on the N-benzoylindole core” (Bioorg Med Chem Lett, 2011).

Test: Displacement of [125I]TZDM from amyloid beta (1 to 40) aggregates after 2 hrs by gamma counting
Summary of the method: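 Competition binding against [125I]TZDM as radiolabeled standard, using Aβ1–40 aggregates; run in triplicate, results as mean ± SD.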

O=C(/C=C/c1ccccc1)n1ccc2ccccc21 gave a Ki of 15.9 nM.

With COc1ccc(/C=C/C(=O)n2ccc3cc(Cl)ccc32)cc1 the Ki was 18.1 nM.
